Measured values published in ChEMBL document CHEMBL1139804, “In vitro affinities of various halogenated benzamide derivatives as potential radioligands for non-invasive quantification of D(2)-like dopamine receptors” (Bioorg Med Chem, 2007).

Key:
D(1A) dopamine receptor = D(1A) dopamine receptor (Sus scrofa, UniProt P50130); test: Displacement of [3H]SCH23990 from dopamine D1 receptor in pig striatal membrane; type: cell membranes, Striatum
D(2) dopamine receptor [1] = molecular target: T1, D(2) dopamine receptor (Homo sapiens, UniProt P14416); test: Displacement of [3H]spiperone from dopamine D2short receptor in CHO cells; type: cell-based
Method in brief: (§1)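 Competition binding used membranes from stably transfected CHO cells expressing human D2long, D2short, D3 or D4.4 receptor, with [³H]spiperone at 0.1 nM final.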

D(2) dopamine receptor [2] = molecular target: T1, D(2) dopamine receptor; test: Displacement of [3H]spiperone from dopamine D2long receptor in CHO cells; type: cell-based; method in brief: as §1
D(3) dopamine receptor = D(3) dopamine receptor (Homo sapiens, UniProt P35462); test: Displacement of [3H]spiperone from dopamine D3 receptor in CHO cells; type: cell-based; method in brief: as §1
D(4) dopamine receptor = molecular target: T2, D(4) dopamine receptor (Homo sapiens, UniProt P21917); test: Displacement of [3H]spiperone from dopamine D4.4 receptor in CHO cells; type: cell-based; method in brief: as §1
T2 sequence (P21917 whole entry): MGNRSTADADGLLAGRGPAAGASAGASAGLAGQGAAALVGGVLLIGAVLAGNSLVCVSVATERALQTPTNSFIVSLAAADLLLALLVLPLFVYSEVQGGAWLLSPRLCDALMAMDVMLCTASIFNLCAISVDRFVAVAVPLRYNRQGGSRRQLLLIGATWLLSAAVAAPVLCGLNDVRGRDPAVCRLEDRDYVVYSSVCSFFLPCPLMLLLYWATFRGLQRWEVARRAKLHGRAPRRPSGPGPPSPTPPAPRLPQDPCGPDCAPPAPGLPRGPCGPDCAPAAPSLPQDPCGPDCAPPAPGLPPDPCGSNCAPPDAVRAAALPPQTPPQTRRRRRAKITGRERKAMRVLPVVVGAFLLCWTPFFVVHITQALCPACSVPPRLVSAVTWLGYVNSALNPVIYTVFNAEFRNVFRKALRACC

[3] = Lipophilicity, log D at pH 7.4; settings: buffer
[4] = Displacement of [3H]8HO-DPAT from serotonin 5-HT1A receptor in pig cortical membrane
[5] = Displacement of [3H]ketanserin from serotonin 5-HT2 receptor in pig cortical membrane
[6] = Displacement of [3H]prazosin from adrenergic-alpha-1 receptor in pig cortical membrane

Chain of D(1A) dopamine receptor (P50130 whole entry): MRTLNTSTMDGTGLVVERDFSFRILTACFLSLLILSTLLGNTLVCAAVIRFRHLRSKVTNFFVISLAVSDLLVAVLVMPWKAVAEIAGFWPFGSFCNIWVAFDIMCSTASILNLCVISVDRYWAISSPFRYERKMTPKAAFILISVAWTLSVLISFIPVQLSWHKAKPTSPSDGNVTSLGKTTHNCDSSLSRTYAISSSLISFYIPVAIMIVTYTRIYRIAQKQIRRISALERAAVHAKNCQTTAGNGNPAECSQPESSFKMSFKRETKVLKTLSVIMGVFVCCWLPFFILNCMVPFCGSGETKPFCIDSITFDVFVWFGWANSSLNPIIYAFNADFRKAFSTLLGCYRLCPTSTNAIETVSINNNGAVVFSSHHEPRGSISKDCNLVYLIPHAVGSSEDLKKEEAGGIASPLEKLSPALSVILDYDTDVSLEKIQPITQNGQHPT
Chain of D(3) dopamine receptor (P35462 whole entry): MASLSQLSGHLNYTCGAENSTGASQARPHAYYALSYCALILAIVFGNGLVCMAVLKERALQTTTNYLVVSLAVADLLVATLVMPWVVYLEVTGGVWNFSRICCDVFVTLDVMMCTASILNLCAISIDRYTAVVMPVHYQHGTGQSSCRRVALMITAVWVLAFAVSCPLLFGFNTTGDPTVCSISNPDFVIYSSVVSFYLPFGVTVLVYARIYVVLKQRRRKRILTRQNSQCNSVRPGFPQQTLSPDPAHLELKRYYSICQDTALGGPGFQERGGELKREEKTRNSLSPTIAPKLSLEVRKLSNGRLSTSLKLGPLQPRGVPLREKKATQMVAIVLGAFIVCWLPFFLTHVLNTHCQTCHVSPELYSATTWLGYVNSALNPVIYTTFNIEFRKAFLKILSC
T1 sequence (P14416 whole entry): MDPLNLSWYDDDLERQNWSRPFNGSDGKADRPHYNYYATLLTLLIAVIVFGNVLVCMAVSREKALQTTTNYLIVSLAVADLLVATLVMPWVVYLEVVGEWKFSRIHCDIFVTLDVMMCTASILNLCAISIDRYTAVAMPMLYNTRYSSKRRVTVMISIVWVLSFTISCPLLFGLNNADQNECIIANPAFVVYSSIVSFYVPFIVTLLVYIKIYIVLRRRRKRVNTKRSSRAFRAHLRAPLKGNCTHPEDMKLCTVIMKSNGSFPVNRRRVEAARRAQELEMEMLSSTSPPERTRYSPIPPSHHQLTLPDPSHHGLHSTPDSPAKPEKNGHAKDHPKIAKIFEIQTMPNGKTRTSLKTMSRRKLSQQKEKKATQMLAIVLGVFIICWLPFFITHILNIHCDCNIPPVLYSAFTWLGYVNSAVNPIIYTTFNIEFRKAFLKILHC

Compound	Ki (D(1A) dopamine receptor)	Ki (D(2) dopamine receptor [1])	Ki (D(2) dopamine receptor [2])	Ki (D(3) dopamine receptor)	Ki (D(4) dopamine receptor)	logD [3]	Ki [4]	Ki [5]	Ki [6]
C=CCN1CCC[C@H]1CNC(=O)c1cc(Br)cc(OC)c1OC	13 µM	0.88 nM	0.85 nM	0.6 nM	210 nM	2.83	140 nM	1100 nM	1600 nM
C=CCN1CCC[C@H]1CNC(=O)c1cc(I)cc(OC)c1OC	18 µM	0.74 nM	0.68 nM	0.46 nM	250 nM	2.91	150 nM	490 nM	1100 nM
C=CCN1CCC[C@H]1CNC(=O)c1cc(I)ccc1OC	13 µM	15 nM	14 nM	11 nM	630 nM	2.81	170 nM	2400 nM	2000 nM
C=CCN1CCC[C@H]1CNC(=O)c1cc(Br)ccc1OC	17 µM	27 nM	23 nM	22 nM	1700 nM	2.71	230 nM	2100 nM	2000 nM
C=CCN1CCC[C@H]1CNC(=O)c1cc(CCCF)ccc1OC	30 µM	30 nM	30 nM	33 nM	3000 nM	2.63	2300 nM	4500 nM	1900 nM
C=CCN1CCC[C@H]1CNC(=O)c1cc(CCCF)cc(OC)c1OC [FALLYPRIDE]	18 µM	2.1 nM	2.2 nM		1300 nM	2.66	1100 nM	3700 nM	970 nM
CCN1CCC[C@H]1CNC(=O)c1c(OC)ccc(I)c1O [IOLOPRIDE]	12 µM	4.2 nM	4.2 nM	4.2 nM	570 nM	3.13	1100 nM	2000 nM	1900 nM
CCN1CCC[C@H]1CNC(=O)c1c(O)c(Cl)cc(Cl)c1OC [RACLOPRIDE]	37 µM			15 nM	3100 nM		4400 nM	3500 nM	3000 nM
